Measured values reported in ChEMBL document CHEMBL4229380, “Arylureas derived from colchicine: Enhancement of colchicine oncogene downregulation activity” (Eur J Med Chem, 2018).
One block for each compound: values may come before it.

Columns and labels:
HT-29 [1] = test: Antiproliferative activity against human HT-29 cells after 2 days by MTT assay; format: functional, cell-based; conditions: HT-29, 48 h
In short: (§1)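 Cells (5×10^3 per well) in DMEM with 10% FBS, glucose, glutamine and antibiotics were exposed to serial dilutions (stocks in DMSO) for 2 days at 37 °C, 5% CO2. MTT was added for 3 h, formazan was dissolved in DMSO and absorbance read at 490 nm. Viability was taken as % of untreated cells. IC50 was read graphically from three independent experiments.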

MCF7 = test: Antiproliferative activity against human MCF7 cells after 2 days by MTT assay; format: functional, cell-based; conditions: MCF7, 48 h; in short: as §1
HeLa = test: Antiproliferative activity against human HeLa cells after 2 days by MTT assay; format: functional, cell-based; conditions: 48 h; in short: as §1
HEK293 = test: Antiproliferative activity against human HEK293 cells after 2 days by MTT assay; format: cell-based; conditions: HEK293, 48 h; in short: as §1
HT-29 [2] = test: Induction of apoptosis in human HT-29 cells assessed as viable cells at 2000 nM after 48 hrs by Annexin V-FITC staining-based flow cytometric analysis (reference value: 82 +/- 1%); format: functional; conditions: HT-29, 48 h, read-out: Activity
HT-29 [3] = test: Induction of apoptosis in human HT-29 cells assessed as apoptotic cells at 2000 nM after 48 hrs by Annexin V-FITC staining-based flow cytometric analysis (reference value: 13 +/- 3%); format: functional
HT-29 [4] = test: Induction of apoptosis in human HT-29 cells assessed as necrotic cells at 2000 nM after 48 hrs by Annexin V-FITC staining-based flow cytometric analysis (reference value: 2 +/- 6%); format: functional
HT-29 [5] = test: Effect on c-MYC gene expression in human HT-29 cells assessed as c-MYC level at 0.5 nM after 48 hrs by RT-qPCR analysis; format: functional
In short: (§2)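 HT-29 cells at 70–80% confluence were seeded at 1.5×10^5 per well and left 24 h, then treated 48 h, with DMSO as control. Total RNA was extracted and VEGF-A, c-Myc and hTERT were quantified by TaqMan qPCR, normalized to β-actin and to living cell number. Results are % expression versus control, at least three measurements.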

HT-29 [6] = test: Effect on hTERT gene expression in human HT-29 cells assessed as hTERT level at 0.5 nM after 48 hrs by RT-qPCR analysis; format: functional; in short: as §2
HT-29 [7] = test: Effect on VEGF gene expression in human HT-29 cells assessed as VEGF level at 0.5 nM after 48 hrs by RT-qPCR analysis; format: functional; in short: as §2
HT-29 [8] = test: Effect on c-MYC protein expression in human HT-29 cells assessed as c-MYC level at 0.5 nM after 48 hrs by ELISA; format: functional
In short: (§3)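 HT-29 cells (1.5×10^5 per well, 24 h pre-culture) were treated 48 h and washed in PBS. They were lysed in Tris pH 7.4 buffer with detergents, phosphatase inhibitors, PMSF and protease inhibitors. Lysates were adjusted to 200 µg/mL protein (Bradford) and total c-Myc or VEGFR-2 was measured by sandwich ELISA kit. Values are % of DMSO control, ≥3 measurements.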

HT-29 [9] = test: Effect on VEGFR2 protein expression in human HT-29 cells assessed as VEGFR2 level at 0.5 nM after 48 hrs by ELISA; format: functional; in short: as §3
HT-29 [10] = test: Effect on VEGF protein expression in human HT-29 cells assessed as secreted VEGF level in culture media at 0.5 nM after 48 hrs by ELISA
HT-29 [11] = test: Induction of apoptosis in human HT-29 cells assessed as viable cells at 20 nM after 48 hrs by Annexin V-FITC staining-based flow cytometric analysis (reference value: 82 +/- 1%); format: functional; conditions: HT-29, 48 h, read-out: Activity
HT-29 [12] = test: Induction of apoptosis in human HT-29 cells assessed as apoptotic cells at 20 nM after 48 hrs by Annexin V-FITC staining-based flow cytometric analysis (reference value: 13 +/- 3%); format: functional
HT-29 [13] = test: Induction of apoptosis in human HT-29 cells assessed as necrotic cells at 20 nM after 48 hrs by Annexin V-FITC staining-based flow cytometric analysis (reference value: 2 +/- 6%); format: functional
HT-29 [14] = test: Effect on c-MYC gene expression in human HT-29 cells assessed as c-MYC level at 20 nM after 48 hrs by RT-qPCR analysis; format: functional; in short: as §2
HT-29 [15] = test: Effect on hTERT gene expression in human HT-29 cells assessed as hTERT level at 20 nM after 48 hrs by RT-qPCR analysis; format: functional; in short: as §2
HT-29 [16] = test: Effect on VEGF gene expression in human HT-29 cells assessed as VEGF level at 20 nM after 48 hrs by RT-qPCR analysis; format: functional; in short: as §2
HT-29 [17] = test: Effect on c-MYC protein expression in human HT-29 cells assessed as c-MYC level at 20 nM after 48 hrs by ELISA; format: functional; in short: as §3
HT-29 [18] = test: Effect on VEGFR2 protein expression in human HT-29 cells assessed as VEGFR2 level at 20 nM after 48 hrs by ELISA; format: functional; in short: as §3
HT-29 [19] = test: Effect on VEGF protein expression in human HT-29 cells assessed as secreted VEGF level in culture media at 20 nM after 48 hrs by ELISA
HT-29 [20] = test: Induction of apoptosis in human HT-29 cells assessed as viable cells at 40 nM after 48 hrs by Annexin V-FITC staining-based flow cytometric analysis (reference value: 82 +/- 1%); format: functional; conditions: HT-29, 48 h, read-out: Activity
HT-29 [21] = test: Induction of apoptosis in human HT-29 cells assessed as apoptotic cells at 40 nM after 48 hrs by Annexin V-FITC staining-based flow cytometric analysis (reference value: 13 +/- 3%); format: functional
HT-29 [22] = test: Induction of apoptosis in human HT-29 cells assessed as necrotic cells at 40 nM after 48 hrs by Annexin V-FITC staining-based flow cytometric analysis (reference value: 2 +/- 6%); format: functional
HT-29 [23] = test: Effect on c-MYC gene expression in human HT-29 cells assessed as c-MYC level at 25 nM after 48 hrs by RT-qPCR analysis; format: functional; in short: as §2
HT-29 [24] = test: Effect on hTERT gene expression in human HT-29 cells assessed as hTERT level at 25 nM after 48 hrs by RT-qPCR analysis; format: functional; in short: as §2
HT-29 [25] = test: Effect on VEGF gene expression in human HT-29 cells assessed as VEGF level at 25 nM after 48 hrs by RT-qPCR analysis; format: functional; in short: as §2
HT-29 [26] = test: Effect on c-MYC protein expression in human HT-29 cells assessed as c-MYC level at 25 nM after 48 hrs by ELISA; format: functional; in short: as §3
HT-29 [27] = test: Effect on VEGFR2 protein expression in human HT-29 cells assessed as VEGFR2 level at 25 nM after 48 hrs by ELISA; format: functional; in short: as §3
HT-29 [28] = test: Effect on VEGF protein expression in human HT-29 cells assessed as secreted VEGF level in culture media at 25 nM after 48 hrs by ELISA
HT-29 [29] = test: Induction of apoptosis in human HT-29 cells assessed as viable cells at 25000 nM after 48 hrs by Annexin V-FITC staining-based flow cytometric analysis (reference value: 82 +/- 1%); format: functional; conditions: HT-29, 48 h, read-out: Activity
HT-29 [30] = test: Induction of apoptosis in human HT-29 cells assessed as apoptotic cells at 25000 nM after 48 hrs by Annexin V-FITC staining-based flow cytometric analysis (reference value: 13 +/- 3%); format: functional
HT-29 [31] = test: Induction of apoptosis in human HT-29 cells assessed as necrotic cells at 25000 nM after 48 hrs by Annexin V-FITC staining-based flow cytometric analysis (reference value: 2 +/- 6%); format: functional
HT-29 [32] = test: Effect on c-MYC gene expression in human HT-29 cells assessed as c-MYC level at 25 uM after 48 hrs by RT-qPCR analysis; format: functional; in short: as §2
HT-29 [33] = test: Effect on hTERT gene expression in human HT-29 cells assessed as hTERT level at 25 uM after 48 hrs by RT-qPCR analysis; format: functional; in short: as §2
HT-29 [34] = test: Effect on VEGF gene expression in human HT-29 cells assessed as VEGF level at 25 uM after 48 hrs by RT-qPCR analysis; format: functional; in short: as §2
HT-29 [35] = test: Effect on c-MYC protein expression in human HT-29 cells assessed as c-MYC level at 25 uM after 48 hrs by ELISA; format: functional; in short: as §3
HT-29 [36] = test: Effect on VEGFR2 protein expression in human HT-29 cells assessed as VEGFR2 level at 25 uM after 48 hrs by ELISA; format: functional; in short: as §3
HT-29 [37] = test: Effect on VEGF protein expression in human HT-29 cells assessed as secreted VEGF level in culture media at 25 uM after 48 hrs by ELISA

IC50 (HT-29 [1]): 0.71 nM | IC50 (MCF7): 0.9 nM | IC50 (HeLa): 3 nM
SMILES: COc1cc2c(c(OC)c1OC)-c1ccc(OC)c(=O)cc1[C@@H](NC(=O)Nc1ccc(C)cc1Cl)CC2
IC50 (HEK293): 3 nM | viability at 2 µM (HT-29 [2]): 66% | Activity (HT-29 [3]): 33% | Activity (HT-29 [4]): 1% | Activity (HT-29 [5]): 85% | Activity (HT-29 [6]): 80% | Activity (HT-29 [7]): 70% | Activity (HT-29 [8]): 112% | Activity (HT-29 [9]): 45% | Activity (HT-29 [10]): 75%

IC50 (HT-29 [1]): 15 nM | IC50 (MCF7): 25 nM | IC50 (HeLa): 18 nM
SMILES: COc1cc2c(c(OC)c1OC)-c1ccc(OC)c(=O)cc1[C@@H](NC(=O)Nc1ccccc1C(F)(F)F)CC2
IC50 (HEK293): 19 nM | viability at 0.02 µM (HT-29 [11]): 96% | Activity (HT-29 [12]): 4% | Activity (HT-29 [13]): 1% | Activity (HT-29 [14]): 107% | Activity (HT-29 [15]): 107% | Activity (HT-29 [16]): 101% | Activity (HT-29 [17]): 99% | Activity (HT-29 [18]): 100% | Activity (HT-29 [19]): 82%

SMILES: COc1cc2c(c(OC)c1OC)-c1ccc(OC)c(=O)cc1[C@@H](NC(C)=O)CC2 [COLCHICINE]
IC50 (HT-29 [1]): 13 nM | IC50 (MCF7): 20 nM | IC50 (HeLa): 14 nM | IC50 (HEK293): 13 nM | viability at 0.04 µM (HT-29 [20]): 26% | Activity (HT-29 [21]): 73% | Activity (HT-29 [22]): 1% | Activity (HT-29 [23]): 37% | Activity (HT-29 [24]): 87% | Activity (HT-29 [25]): 55% | Activity (HT-29 [26]): 63% | Activity (HT-29 [27]): 94% | Activity (HT-29 [28]): 40%

SMILES: CCN(CC)CCNC(=O)c1c(C)[nH]c(/C=C2\C(=O)Nc3ccc(F)cc32)c1C [SUNITINIB]
viability at 25 µM (HT-29 [29]): 75% | Activity (HT-29 [30]): 22% | Activity (HT-29 [31]): 3% | Activity (HT-29 [32]): 47% | Activity (HT-29 [33]): 68% | Activity (HT-29 [34]): 46% | Activity (HT-29 [35]): 100% | Activity (HT-29 [36]): 90% | Activity (HT-29 [37]): 45%
